Test results from ChEMBL document CHEMBL4689842, “EUbOPEN Chemogenomics Library wave 1” (2021).

How the values were obtained:
Assay type in all cases: toxicity, cell-based
Fibroblast [1] = assay: Multiplex assay against human fibroblast
How it was run: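 With compound added, live cells were imaged on a CQ1 microscope at 37°C and 5% CO2; staining with Hoechst33342, BioTracker Green Microtubule Cytoskeleton Dye, MitoTracker Red and Annexin V Alexa Fluor 680 had been done at seeding. The CellPathfinder machine-learning gating scheme split cells into Hoechst high-intensity objects or normal cells, normal cells into healthy, pyknosed or fragmented nuclei, and pyknosed cells into mitotic or apoptotic. The tubulin, mitochondrial-mass and membrane-permeability phenotypes are per cents of healthy-nucleus cells.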

Fibroblast [2] = assay: Incucyte cell viability with human fibroblast; details: 10 µM, compound concentration 10 uM; also: filed as whole numbers so only -1 and 0 and 1 occur
U2OS = assay: Incucyte cell viability with U2OS; details: human, 10 µM, compound concentration 10 uM; also: filed as whole numbers so only -1 and 0 and 1 occur
[3] = 12 h, 1 µM, compound concentration 1 uM, replicate 1
[4] = 12 h, 1 µM, compound concentration 1 uM, replicate 2
[5] = 12 h, 10 µM, compound concentration 10 uM, replicate 1
[6] = 12 h, 10 µM, compound concentration 10 uM, replicate 2
[7] = 24 h, 1 µM, compound concentration 1 uM, replicate 1
[8] = 24 h, 1 µM, compound concentration 1 uM, replicate 2
[9] = 24 h, 10 µM, compound concentration 10 uM, replicate 1
[10] = 24 h, 10 µM, compound concentration 10 uM, replicate 2
[11] = 0 h, replicate number 2, timepoint 0 hours
[12] = 6 h, replicate number 1, timepoint 6 hours
[13] = 12 h, replicate number 1, timepoint 12 hours
[14] = 12 h, replicate number 2, timepoint 12 hours
[15] = 18 h, replicate number 1, timepoint 18 hours
[16] = 24 h, replicate number 1, timepoint 24 hours

CCOc1cc(N2CCC(O)CC2)ccc1Nc1ncc2c(n1)N(C1CCCC1)CCC(=O)N2C
Population Apoptotic (%) (Fibroblast [1]; [3]): 64% | Population Fragmented Nuclei (%) (Fibroblast [1]; [3]): 25% | Population Healthy Nuclei (%) (Fibroblast [1]; [3]): 58% | Population Hoechst High Intensity Objects (%) (Fibroblast [1]; [3]): 12% | Population Membrane Permeable-Phenotype (%) (Fibroblast [1]; [3]): 8% | Population Mitochondria Different-Phenotype (%) (Fibroblast [1]; [3]): 7% | Population Mitotic Cells (%) (Fibroblast [1]; [3]): 35% | Population Normal (%) (Fibroblast [1]; [3]): 87% | Population Pyknosed Nuclei (%) (Fibroblast [1]; [3]): 16% | Population Tubulin-Different-Phenotype (%) (Fibroblast [1]; [3]): 11% | Total Cell Count (Fibroblast [1]; [3]): 197 | Population Apoptotic (%) (Fibroblast [1]; [4]): 0% | Population Fragmented Nuclei (%) (Fibroblast [1]; [4]): 46% | Population Healthy Nuclei (%) (Fibroblast [1]; [4]): 48% | Population Hoechst High Intensity Objects (%) (Fibroblast [1]; [4]): 33% | Population Membrane Permeable-Phenotype (%) (Fibroblast [1]; [4]): 17% | Population Mitochondria Different-Phenotype (%) (Fibroblast [1]; [4]): 17% | Population Mitotic Cells (%) (Fibroblast [1]; [4]): 100% | Population Normal (%) (Fibroblast [1]; [4]): 66% | Population Pyknosed Nuclei (%) (Fibroblast [1]; [4]): 4% | Population Tubulin-Different-Phenotype (%) (Fibroblast [1]; [4]): 39% | Total Cell Count (Fibroblast [1]; [4]): 71 | Population Apoptotic (%) (Fibroblast [1]; [5]): 84% | Population Fragmented Nuclei (%) (Fibroblast [1]; [5]): 23% | Population Healthy Nuclei (%) (Fibroblast [1]; [5]): 58% | Population Hoechst High Intensity Objects (%) (Fibroblast [1]; [5]): 14% | Population Membrane Permeable-Phenotype (%) (Fibroblast [1]; [5]): 8% | Population Mitochondria Different-Phenotype (%) (Fibroblast [1]; [5]): 2% | Population Mitotic Cells (%) (Fibroblast [1]; [5]): 15% | Population Normal (%) (Fibroblast [1]; [5]): 85% | Population Pyknosed Nuclei (%) (Fibroblast [1]; [5]): 17% | Population Tubulin-Different-Phenotype (%) (Fibroblast [1]; [5]): 1% | Total Cell Count (Fibroblast [1]; [5]): 291 | Population Apoptotic (%) (Fibroblast [1]; [6]): 37% | Population Fragmented Nuclei (%) (Fibroblast [1]; [6]): 50% | Population Healthy Nuclei (%) (Fibroblast [1]; [6]): 36% | Population Hoechst High Intensity Objects (%) (Fibroblast [1]; [6]): 29% | Population Membrane Permeable-Phenotype (%) (Fibroblast [1]; [6]): 27% | Population Mitochondria Different-Phenotype (%) (Fibroblast [1]; [6]): 4% | Population Mitotic Cells (%) (Fibroblast [1]; [6]): 62% | Population Normal (%) (Fibroblast [1]; [6]): 70% | Population Pyknosed Nuclei (%) (Fibroblast [1]; [6]): 13% | Population Tubulin-Different-Phenotype (%) (Fibroblast [1]; [6]): 18% | Population Apoptotic (%) (Fibroblast [1]; [7]): 72% | Population Fragmented Nuclei (%) (Fibroblast [1]; [7]): 27% | Population Healthy Nuclei (%) (Fibroblast [1]; [7]): 56% | Population Hoechst High Intensity Objects (%) (Fibroblast [1]; [7]): 12% | Population Membrane Permeable-Phenotype (%) (Fibroblast [1]; [7]): 6% | Population Mitochondria Different-Phenotype (%) (Fibroblast [1]; [7]): 6% | Population Mitotic Cells (%) (Fibroblast [1]; [7]): 27% | Population Normal (%) (Fibroblast [1]; [7]): 87% | Population Pyknosed Nuclei (%) (Fibroblast [1]; [7]): 15% | Population Tubulin-Different-Phenotype (%) (Fibroblast [1]; [7]): 7% | Total Cell Count (Fibroblast [1]; [7]): 211 | Population Apoptotic (%) (Fibroblast [1]; [8]): 66% | Population Fragmented Nuclei (%) (Fibroblast [1]; [8]): 57% | Population Healthy Nuclei (%) (Fibroblast [1]; [8]): 35% | Population Hoechst High Intensity Objects (%) (Fibroblast [1]; [8]): 40% | Population Membrane Permeable-Phenotype (%) (Fibroblast [1]; [8]): 26% | Population Mitochondria Different-Phenotype (%) (Fibroblast [1]; [8]): 20% | Population Mitotic Cells (%) (Fibroblast [1]; [8]): 33% | Population Normal (%) (Fibroblast [1]; [8]): 59% | Population Pyknosed Nuclei (%) (Fibroblast [1]; [8]): 7% | Population Tubulin-Different-Phenotype (%) (Fibroblast [1]; [8]): 26% | Total Cell Count (Fibroblast [1]; [8]): 71 | Population Apoptotic (%) (Fibroblast [1]; [9]): 67% | Population Fragmented Nuclei (%) (Fibroblast [1]; [9]): 17% | Population Healthy Nuclei (%) (Fibroblast [1]; [9]): 62% | Population Hoechst High Intensity Objects (%) (Fibroblast [1]; [9]): 19% | Population Membrane Permeable-Phenotype (%) (Fibroblast [1]; [9]): 5% | Population Mitochondria Different-Phenotype (%) (Fibroblast [1]; [9]): 1% | Population Mitotic Cells (%) (Fibroblast [1]; [9]): 32% | Population Normal (%) (Fibroblast [1]; [9]): 80% | Population Pyknosed Nuclei (%) (Fibroblast [1]; [9]): 19% | Population Tubulin-Different-Phenotype (%) (Fibroblast [1]; [9]): 1% | Total Cell Count (Fibroblast [1]; [9]): 308 | Population Apoptotic (%) (Fibroblast [1]; [10]): 60% | Population Fragmented Nuclei (%) (Fibroblast [1]; [10]): 40% | Population Healthy Nuclei (%) (Fibroblast [1]; [10]): 50% | Population Hoechst High Intensity Objects (%) (Fibroblast [1]; [10]): 28% | Population Membrane Permeable-Phenotype (%) (Fibroblast [1]; [10]): 18% | Population Mitochondria Different-Phenotype (%) (Fibroblast [1]; [10]): 3% | Population Mitotic Cells (%) (Fibroblast [1]; [10]): 40% | Population Normal (%) (Fibroblast [1]; [10]): 72% | Population Pyknosed Nuclei (%) (Fibroblast [1]; [10]): 9% | Population Tubulin-Different-Phenotype (%) (Fibroblast [1]; [10]): 14% | Total Cell Count (Fibroblast [1]; [10]): 75 | Growth Rate (Fibroblast [2]; 0 h, replicate number 1, timepoint 0 hours): 1 | Growth Rate (Fibroblast [2]; [11]): 0 | Growth Rate (Fibroblast [2]; [12]): 0 | Growth Rate (Fibroblast [2]; 6 h, replicate number 2, timepoint 6 hours): 1 | Growth Rate (Fibroblast [2]; [13]): 0 | Growth Rate (Fibroblast [2]; [14]): 1 | Growth Rate (Fibroblast [2]; [15]): 0 | Growth Rate (Fibroblast [2]; [16]): 0 | Growth Rate (U2OS; [11]): 0 | Growth Rate (U2OS; [12]): 0 | Growth Rate (U2OS; [13]): 1 | Growth Rate (U2OS; [14]): 0 | Growth Rate (U2OS; [15]): 0 | Growth Rate (U2OS; [16]): 0
